eIF4H FP inh: inhibitors of RNA binding by human eIF4H; eIF4H fluorescence polarization binding assay; inhibition, % at 35 µM; actives 0.94% (n = 290,000);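 further: calls also rest on retests at 20 µM and on dose response follow-up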
MT1-MMP act inh: blocks activation of human MT1-MMP. HT1080 RFP-PRO-GFP cells, GFP/RFP ratio fluorescence, overnight; percent of plate control window, DMSO zero. GFP/RFP ratio change, % at 20 µM. actives 0.061% (n = 360,000);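 active means GFP/RFP ratio change of at least 30% with cell ATP level not reduced by more than half and red fluorescence within 50% of control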
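Assay system: HT1080 cells carrying an RFP-PRO-GFP reporter | Dosing: Single dose of 20 µM compound, 1% DMSO final | Incubation: Cells overnight before dosing, compound overnight, 37 °C, 5% CO2 | Evaluation: GFP/RFP fluorescence ratio | Control set: DMSO and RFP-L50D-GFP cell wells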
SKN-1 inh: inhibitors of C. elegans SKN-1 | inhibition, % at 21.8 µM | C. elegans VP596 Pgst-4::GFP/RFP ratio, acrylamide-induced, 24 h | actives 0.49% (n = 360,000);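 active means interference check ratio from 0.5 to 1.5 plus GFP to RFP signal ratio inhibition reaching or exceeding a fixed threshold, cut at about 30% in these data, passing the limit was not always enough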
PABP FP inh: PABP-poly(A) binding inhibition. P11940. PABP-poly(A) RNA binding, fluorescence polarization. calls only at 35 µM. actives 1% (n = 290,000). AID 2014;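 further: calls also rest on retests at 20 µM and on dose response follow-up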
MLLE-PAM2 inh: blocks PAM2 peptide binding to the PABP1 MLLE domain; GST-MLLE / FITC-PAM2 fluorescence polarization; AID 588489; inhibition, % at 20 µM; actives 0.36% (n = 360,000); in the data active means inhibition above about 35%, passing the limit was not always enough;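 further: plate controls were DMSO wells with GST-MLLE for no effect and wells lacking GST-MLLE protein for full effect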
* marks the source's active call; other numbers are inactive results; i = inactive; ? = inconclusive; / = not tested or not shown; + = active, no number. A selection: hits, their analogues and other compounds. The true share with any hit is near 1.8%. Unless noted, how the calls were made is not given here.

SMILES | eIF4H FP inh | MT1-MMP act inh | SKN-1 inh | PABP FP inh | MLLE-PAM2 inh
COc1ccc(S(=O)(=O)Nc2ccc(S(=O)(=O)Nc3ccc(F)cc3)cc2)cc1C | -11 | 1 | 36* | i | 2
COc1ccc(CCNc2nc3ccccc3n3nnnc23)cc1OC | ? | -11 | 1 | + | 21
COc1cc(-c2ccc(Nc3ccccc3C(=O)O)c(OC)c2)ccc1Nc1ccccc1C(=O)O | 91* | 5 | -5 | + | -8
FC(F)(F)c1ccccc1Cc1c(-c2ccccc2)nc2ccc(Br)cn12 | / | 2 | 48* | / | 12
COc1ccc(S(=O)(=O)N2CCC(C(=O)NCc3ccncc3)CC2)cc1OC | -1 | 2 | -5 | i | 9
CCNS(=O)(=O)c1ccc(NC(=O)Cc2ccc(F)cc2)cc1 | 4 | 5 | 8 | i | 4
CC1(C(=O)NS(=O)(=O)c2ccc(Cl)cc2)CCN1C(=O)Cc1ccc(Cl)cc1Cl (stereo unspecified) | / | -3 | 5 | / | -11
OCCN(CCO)c1ccc(C(c2ccccc2Cl)c2ccc(N(CCO)CCO)cc2Cl)c(Cl)c1 | 4 | 5 | 36* | i | 16
Cc1ccccc1NC(=O)C1C(=O)Nc2ccccc2C(=O)N1Cc1ccccc1 (stereo unspecified) | / | 2 | -1 | / | /
CC(C)(C)c1cc(C2COC(=O)COCCOCC(=O)OCCOCCO2)cc(C(C)(C)C)c1O (stereo unspecified) | / | 3 | -20 | / | -7
Cc1ccnn1-c1ccc(C(=O)NCc2ccccc2CN2CCOCC2)cc1 | / | 0 | 14 | / | -4
Cc1onc(-c2c(F)cccc2Cl)c1C(=O)NC1CC1 | 7 | 2 | 10 | i | -8
CCCCn1c(-c2ccc(C(C)(C)C)cc2)nc2cc3[nH]c(=O)c(C(C)C)nc3cc21 | 66 | -10 | 13 | + | -22
Cc1nc(NC(=O)COC(=O)c2ccc(CO)cc2)c(Cl)cc1Cl | / | 0 | -4 | / | 12
COc1ccc(Nc2nnc(SCc3cc(=O)n4ccsc4n3)s2)cc1 | 75* | -21 | 2 | + | 7
COC(=O)c1[nH]c2ccc(C)cc2c1NC(=O)CCN1CCN(C2CCCCC2)CC1 | 2 | / | / | i | /
CCSC1=C(C#N)C2(CCCCC2)C2=C(CC(C)(C)CC2=O)N1 | -8 | -1 | 4 | i | -1
Nc1nc2c(c(=O)[nH]1)C(c1ccccc1)C1=C(N2)c2ccccc2C1=O (stereo unspecified) | 0 | 13 | -6 | i | -3
Cc1ccc(C)c(/C(O)=C2/C(=O)C(=O)N(CCN3CCOCC3)C2c2ccco2)c1 (stereo unspecified) | 55* | -13 | 8 | i | 12
Cn1nc2c(c1C(=O)N1CCCC(C(=O)c3cc(F)ccc3F)C1)CCCC2 (stereo unspecified) | -2 | 3 | 7 | i | -6
COc1cc(O)c(C(C)=O)c(CC(=O)O)c1 | 96* | -4 | 6 | + | 2
CN1/C(=C/c2cccc[n+]2C)Sc2ccccc21 | -2 | -50 | 13 | + | -140
CC(C)(C)c1ccc(S(=O)(=O)NCc2ccc(C(=O)N3CCCC3)cc2)cc1 | -1 | 0 | -9 | i | 8
COc1ccc(N2CCN(C(=O)c3cc4c(-c5cccc(OC)c5)nn(C)c4s3)CC2)cc1 | -1 | -9 | 35* | i | -32
COc1ccc(C(CC(=O)NCc2ccccc2)Sc2n[nH]c(-c3ccccc3)n2)cc1 (stereo unspecified) | 86* | -9 | 7 | + | 12
SMILES | eIF4H FP inh | MT1-MMP act inh | SKN-1 inh | PABP FP inh | MLLE-PAM2 inh
COc1ccc(NC(=O)CCS(=O)(=O)c2ccc(Br)s2)cc1 | 91* | 4 | -14 | i | -1
CC1(C(=O)NS(=O)(=O)c2cccc(OC(F)F)c2)CCN1C(=O)CCc1cccs1 (stereo unspecified) | / | -3 | 24 | / | 11
Cc1nc2ccccc2c(=O)n1/N=C/c1ccc(O)c(O)c1O | 90* | 0 | 10 | + | 26
CC1=C(C(=O)N(C)C)CC(CC(=O)NC2CCCC2)C(=O)N1Cc1ccc(F)cc1 (stereo unspecified) | / | 0 | 2 | / | -7
Cc1cccc(CCNC(=O)c2cc(S(=O)(=O)N3CCCCC3)c[nH]2)c1 | -4 | -3 | 5 | i | 3
Cc1cccc(Cl)c1OCCCn1ccnc1 | 1 | -2 | -7 | i | -10
Cc1ccccc1-c1nn(-c2ccc(F)cc2F)cc1CNCC(C)O (stereo unspecified) | 0 | 0 | -1 | i | -4

Assay outcomes (PubChem BioAssay)
